# Data published in article PMC9674260 (Proceedings of the National Academy of Sciences of the …, 2022).
# Read-outs that look alike come from different tables or passages of the source.
# T1: LRP6 E1 (Homo sapiens, UniProt O75581)
# T1 sequence (O75581 20-326): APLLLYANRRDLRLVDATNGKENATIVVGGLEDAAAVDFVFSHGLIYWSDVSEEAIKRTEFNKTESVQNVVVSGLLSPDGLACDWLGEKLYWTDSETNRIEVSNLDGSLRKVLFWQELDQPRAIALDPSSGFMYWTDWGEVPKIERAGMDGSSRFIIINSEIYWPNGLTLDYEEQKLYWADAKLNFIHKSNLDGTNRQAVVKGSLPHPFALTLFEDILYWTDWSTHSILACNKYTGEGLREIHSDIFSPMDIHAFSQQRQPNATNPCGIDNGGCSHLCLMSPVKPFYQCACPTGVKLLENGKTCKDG
# T2: full-length extracellular domain of LRP6 (E1-E4) (human, UniProt O75581 20-1370)
# T2 sequence: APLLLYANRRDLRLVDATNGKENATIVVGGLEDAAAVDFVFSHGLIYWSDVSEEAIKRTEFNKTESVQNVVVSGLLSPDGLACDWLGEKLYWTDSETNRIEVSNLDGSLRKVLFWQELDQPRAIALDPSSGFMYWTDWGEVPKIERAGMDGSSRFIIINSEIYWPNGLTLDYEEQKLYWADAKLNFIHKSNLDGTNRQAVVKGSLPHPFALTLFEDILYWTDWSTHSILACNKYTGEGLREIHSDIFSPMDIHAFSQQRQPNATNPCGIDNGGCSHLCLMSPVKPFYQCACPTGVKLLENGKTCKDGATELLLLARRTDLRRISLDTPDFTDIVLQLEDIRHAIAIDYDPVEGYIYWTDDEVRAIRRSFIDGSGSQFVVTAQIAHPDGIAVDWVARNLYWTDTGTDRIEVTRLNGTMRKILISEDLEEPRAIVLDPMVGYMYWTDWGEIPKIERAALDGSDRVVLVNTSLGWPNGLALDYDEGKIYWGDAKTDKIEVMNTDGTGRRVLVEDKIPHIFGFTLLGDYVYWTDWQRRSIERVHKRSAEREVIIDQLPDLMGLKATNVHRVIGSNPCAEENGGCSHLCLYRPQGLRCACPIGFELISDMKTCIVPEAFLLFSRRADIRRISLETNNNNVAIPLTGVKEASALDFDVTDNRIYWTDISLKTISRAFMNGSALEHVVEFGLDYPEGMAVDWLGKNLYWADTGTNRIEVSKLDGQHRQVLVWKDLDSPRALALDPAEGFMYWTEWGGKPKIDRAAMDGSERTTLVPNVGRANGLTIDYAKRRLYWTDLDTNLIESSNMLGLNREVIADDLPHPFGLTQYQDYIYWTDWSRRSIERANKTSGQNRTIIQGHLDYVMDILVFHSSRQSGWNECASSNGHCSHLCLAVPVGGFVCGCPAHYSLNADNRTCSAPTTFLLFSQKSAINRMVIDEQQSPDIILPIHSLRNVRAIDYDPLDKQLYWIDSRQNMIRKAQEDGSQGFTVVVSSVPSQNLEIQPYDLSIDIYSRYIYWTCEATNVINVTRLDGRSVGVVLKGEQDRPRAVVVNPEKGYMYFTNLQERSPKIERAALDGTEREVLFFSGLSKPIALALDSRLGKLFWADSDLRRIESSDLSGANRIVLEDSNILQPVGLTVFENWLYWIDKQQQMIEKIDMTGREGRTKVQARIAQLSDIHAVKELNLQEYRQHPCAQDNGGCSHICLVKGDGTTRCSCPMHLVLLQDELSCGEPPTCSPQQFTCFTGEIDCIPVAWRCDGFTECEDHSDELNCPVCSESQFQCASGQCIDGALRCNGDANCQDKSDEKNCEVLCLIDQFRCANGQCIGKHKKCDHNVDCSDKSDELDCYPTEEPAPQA
# What was measured:
# [1] = system: AT2 cells in alveolospheres; format: cell-based, mouse; conditions: LGK974 alone, 2 wk
# LRP6 E1 = molecular target: T1, LRP6 E1; test: SPR binding to immobilized LRP6 E1 domain
# LRP6 E1-E2 = test: SPR binding to immobilized LRP6 E1-E2; parameters: species or system human
# [2] = molecular target: LRP6 E1-E2 domains (human); test: SPR
# [3] = molecular target: LRP6 E3-E4 domains (human); test: SPR
# LRP6 E3-E4 = test: SPR binding to immobilized LRP6 E3-E4; parameters: species or system human
# [4] = system: Wnt1/sFRP-1 binding to LRP6-E1-E2; test: SPR competition with Wnt1/sFRP-1 for LRP6-E1-E2; parameters: species or system human; conditions: surface coated with LRP6-E1-E2 and saturated with competitor
# Procedure, shortened: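 The SPR surface was coated with LRP6-E1-E2, then saturated with competitor or given buffer only. Wnt1/sFRP-1 (purified recombinant complex), competitor, or a mixture of the two was injected immediately afterward. Wnt1/sFRP-1 binding signal with or without competitor was inspected manually.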
# MC3T3-E1 cells = test: Osteogenic differentiation of MC3T3-E1 cells; format: cell-based, murine; conditions: MC3T3-E1 in om+ medium, 21 d; 5 µM Lr-EET-3.5, 1 µg SOST, 1 µM FabYW210 and FabYW211; four independent assays
# Procedure, shortened: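 MC3T3-E1 cells were grown in differentiation medium (50 µg/mL ascorbate-2-phosphate, 10 mM β-glycerophosphate) or in control medium without these factors, plus LRP6-binding reagents (Fabs 1 µM, test compound 5 µM). Mineralized nodules were stained with alizarin red S at 21 d, and nodule area above the control-medium background was quantified. Bglap mRNA was measured by qRT-PCR after 1 wk. Values are means of four independent assays, with SD and one-way ANOVA.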
# LRP6 E2 = conditions: read-out: KD, binding to E2 alone; previously reported; cited from earlier work
# [5] = molecular target: T2, full-length extracellular domain of …; test: SPR
# [6] = molecular target: LRP6 E1-E2 domains (human); test: SPR; remark: listed apart in the source
# Chain of Dickkopf-1 (DKK1) (O94907 32-266): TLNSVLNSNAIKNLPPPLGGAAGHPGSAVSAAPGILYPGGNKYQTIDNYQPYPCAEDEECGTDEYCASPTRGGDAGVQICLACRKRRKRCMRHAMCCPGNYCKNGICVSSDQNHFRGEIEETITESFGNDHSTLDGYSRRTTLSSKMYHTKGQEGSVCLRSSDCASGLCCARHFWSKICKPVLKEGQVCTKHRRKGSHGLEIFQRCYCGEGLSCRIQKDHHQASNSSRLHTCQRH
molecule,measurement,setting,value
Cc1cc(-c2ncc(CC(=O)Nc3ccc(-c4cnccn4)cn3)cc2C)ccn1 [LGK974],AT2 proliferation and formation of alveolospheres,[1],abrogated AT2 proliferation and the formation of alveolospheres
DKK1: natural Wnt inhibitor Dickkopf-1,"KD, E1 alone","LRP6 E1; SPR, no competitor, two state model",no detectable binding
same,"KD, E1-E2 in the presence of Lr-EET-3.5",LRP6 E1-E2; surface saturated with 500 nM Lr-EET-3.5 and 500 nM CKP in every dilution,ablated the binding
Dickkopf-1 (DKK1) (from UniProt O94907 32-266) (natural protein),Kd,[2],135 nM
same,Kd,[3],43 nM
SOST: natural Wnt inhibitor sclerostin,binding to E1 alone on addition of Lr-EET-3.5,"LRP6 E1; SPR competition, 500 nM Lr-EET-3.5",completely blocked
same,"KD, E3-E4",LRP6 E3-E4; two state model,no interaction detected
same,effect on binding of WNT1/sFRP-1 to LRP6,[4],antagonistic effect
same,inhibition of matrix mineralization (alizarin red-S staining),MC3T3-E1 cells,comparable
same,Kd,LRP6 E2,1300 nM
sclerostin (SOST) (from UniProt Q9BQB4 24-213) (natural protein),KD in the presence of Lr-EET-3.5,[2],47 nM
same,Kd,[2],3.3 nM
sclerostin (SOST) (natural protein) QGWQAFKNDATEIIPELGEYPEPPPELENNKTMNRAENGGRPPHHPFETKDVSEYSCRELHFTRYVTDGPCRSAKPVTELVCSGQCGPARLLPNAIGRGKWWRPSGPDFRCIPDRYRAQRVQLLCPGGEAPRARKVRLVASCKCKRLTRFHNQSELKDFGTEAARPQKGRKPRPRARSAKANQAELENAY,KD in the presence of Lr-EET-3.5,[5],41 nM
same,Kd,[5],3.8 nM
WNT1/secreted frizzled related protein 1 (sFRP-1) complex (complex) chain 1: ANSSGRWWGIVNVASSTNLLTDSKSLQLVLEPSLQLLSRKQRRLIRQNPGILHSVSGGLQSAVRECKWQFRNRRWNCPTAPGPHLFGKIVNRGCRETAFIFAITSAGVTHSVARSCSEGSIESCTCDYRRRGPGGPDWHWGGCSDNIDFGRLFGREFVDSGEKGRDLRFLMNLHNNEAGRTTVFSEMRQECKCHGMSGSCTVRTCWMRLPTLRAVGDVLRDRFDGASRVLYGNRGSNRASRAELLRLEPEDPAHKPPSPHDLVYFEKSPNFCTYSGRLGTAGTAGRACNSSSPALDGCELLCCGRGHRTRTQRVTERCNCTFHWCCHVSCRNCTHTRVLHECL chain 2: SEYDYVSFQSDIGPYQSGRFYTKPPQCVDIPADLRLCHNVGYKKMVLPNLLEHETMAEVKQQASSWVPLLNKNCHAGTQVFLCSLFAPVCLDRPIYPCRWLCEAVRDSCEPVMQFFGFYWPEMLKCDKFPEGDVCIAMTPPNATEASKPQGTTVCPPCDNELKSEAIIEHLCASEFALRMKIKEVKKENGDKKIVPKKKKPLKLGPIKKKDLKKLVLYLKNGADCPCHQLDNLSHHFLIMGRKVKSQYLLTAIHKWDKKNKEFKNFMKKMKNHECPTFQSVFK,Kd,[6],3.4 nM
same,Kd,[5],6 nM
same,Kd,"LRP6 E1-E2; read-out: KD, E1-E2, Wnt1/sFRP-1 as analyte, 1:1 binding model",3.4 nM
same,interaction with E3-E4,LRP6 E3-E4; Wnt1/sFRP-1 as analyte,no interaction detected
